Bioassay records (PubChem BioAssay)
UBC13 inh = human UBC13 polyubiquitination inhibition; P61088; UBC13 polyubiquitin chain formation, TR-FRET; inhibition, % at 20 µM; hit rate 0.47% among 330,000; AID 485273; in the data active = inhibition above about 45%, passing the limit was not always enough; inconclusive = no clear call, values can overlap the other calls
Target sequence (P61088 whole entry, looked up): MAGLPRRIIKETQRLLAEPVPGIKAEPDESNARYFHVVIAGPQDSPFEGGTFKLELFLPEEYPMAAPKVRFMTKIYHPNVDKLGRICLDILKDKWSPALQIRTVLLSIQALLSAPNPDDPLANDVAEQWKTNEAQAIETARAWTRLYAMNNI
Rin1 Abl inh = blocks binding of human Rin1 to Abl | TR-FRET Rin1/Abl binding, biochemical | inhibition, % at 7.35 µM | hit rate 0.4% among 360,000 | AID 588664; in the data active = inhibition above about 5%, passing the limit was not always enough
UBC9 SUMO inh = inhibitors of human SUMOylation (UBC9). hit rate 0.36% among 290,000. AID 2006. P63279. HTRF SUMOylation assay, SAE1/SAE2 + UBC9, in vitro. inhibition, % at 35 µM; in the data active = inhibition above about 50%, passing the limit was not always enough; inconclusive = no clear call, values can overlap the other calls
Target sequence (P63279 whole entry, looked up): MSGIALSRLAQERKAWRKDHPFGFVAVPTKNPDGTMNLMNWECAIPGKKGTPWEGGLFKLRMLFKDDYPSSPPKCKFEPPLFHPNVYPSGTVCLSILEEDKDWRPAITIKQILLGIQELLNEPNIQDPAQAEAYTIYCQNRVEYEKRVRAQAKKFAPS
Apaf1 inhib = human Apaf-1 inhibition; AID 489030; O14727; hit rate 0.71% among 330,000; inhibition, % at 20 µM; reconstituted apoptosome caspase-3 activity, DEVD-Rh110 fluorescence; active = inhibition of at least 40% at 20 µM;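 also: plate controls were DMSO wells for no effect and DEVD-CHO caspase inhibitor wells for full effect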
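Material: biochemical Apaf-1 apoptosome reconstitution. Medium: Hepes buffer, pH 7.5. Also added: cytochrome c activation, bis-DEVD rhodamine 110 substrate. Timing: 30 min compound preincubation, 50 min activation, room temperature. Measured by: rhodamine 110 fluorescence at Ex 480/Em 540 nm.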
PAD4 inh = inhibitors of human PAD4. Q9UM07. recombinant PAD4, RCA probe fluorescence polarization. inhibition, % at 6.36 µM. hit rate 0.41% among 330,000;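 active = percent inhibition above a cutoff equal to the mean of all tested compounds plus 3 SD, cut at about 15% in these data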;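 also: 0% = PAD4 with RCA probe and DMSO and 100% = probe without PAD4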
GSTO1 inh = GSTO1 inhibition, counter-screen for RBBP9 inhibitors | P78417 | recombinant GSTO1, activity-based probe fluorescence polarization | inhibition, % at 5.96 µM | hit rate 1.1% among 300,000;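 active = inhibition above the campaign mean inhibition plus 3 SD, cut at about 35% in these data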;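 also: 0% = GSTO1-1 with DMSO and 100% = wells lacking GSTO1-1 enzyme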
Target sequence (P78417 whole entry, looked up): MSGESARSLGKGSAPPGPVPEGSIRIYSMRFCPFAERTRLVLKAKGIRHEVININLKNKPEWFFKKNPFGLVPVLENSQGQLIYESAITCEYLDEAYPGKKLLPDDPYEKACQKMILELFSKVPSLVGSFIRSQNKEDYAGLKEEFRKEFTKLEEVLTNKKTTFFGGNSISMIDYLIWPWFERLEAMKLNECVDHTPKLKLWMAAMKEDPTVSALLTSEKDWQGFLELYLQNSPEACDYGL
GSTO1 confirm = GSTO1 (human) inhibition, confirmation. inhibition, % at 5.96 µM. AID 2176. shares compounds with GSTO1 inh. hit rate 54% among 2,400. recombinant GSTO1, probe fluorescence polarization;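 active = inhibition above the primary screen's cutoff, its mean inhibition plus 3 SD, cut at about 35% in these data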;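 also: loss of polarization as inhibitors block binding of rhodamine sulfonate ester activity probe; 0% = GSTO1 with DMSO and 100% = wells lacking GSTO1 enzyme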
GSTO1 recomb ABPP = GSTO1 (human) inhibition by gel ABPP. AID 463110. hit rate 30% among 130. inhibition, % at 1 µM. recombinant GSTO1, gel ABPP SE-Rh probe fluorescence. shares compounds with GSTO1 inh;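 active = inhibition of the enzyme GSTO1 above about 75%, limit read from the data; inactive = inhibition below that limit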
PAD4 FP conf = PAD4 (human) inhibition, confirmed; shares compounds with PAD4 inh; recombinant PAD4, RCA probe fluorescence polarization; AID 488796; hit rate 28% among 1,200; inhibition, % at 6.36 µM;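 active = mean inhibition across replicates above the hit cutoff set by the earlier primary screen, cut at about 15% in these data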;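 also: inhibitors block active-site labeling by the probe so polarization falls; 0% = PAD4 with probe and DMSO and 100% = probe without PAD4 enzyme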
Casp3 UBC13 ctr = inhibits human caspase-3 in UBC13 counter-screen; shares compounds with UBC13 inh; Recombinant caspase-3, Caspase-Glo 3/7 luminescence, 60 min; inhibition, % at 20 µM; hit rate 4% among 1,400; AID 488856;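 active = mean inhibition across replicates above about 26%, limit read from the data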;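 also: plate controls were DMSO with caspase-3 for no effect and DMSO wells lacking enzyme for full effect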
UBC13 conf = confirmation of human UBC13 polyubiquitin inhibitors. hit rate 68% among 1,400. inhibition, % at 10 µM. shares compounds with UBC13 inh. AID 488859. UBC13 polyubiquitination, TR-FRET, biochemical; in the data active = inhibition above about 45%; inconclusive = no clear call, values can overlap the other calls
Apaf-1 inh conf2 = confirmation of Apaf-1 inhibitors. shares compounds with Apaf1 inhib. reconstituted apoptosome, caspase-3 DEVD-Rh110 fluorescence. inhibition, % at 20 µM. hit rate 25% among 1,800. AID 504614;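 active = mean inhibition of at least 40% at 20 µM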;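 also: plate controls were DMSO wells for no effect and DEVD-CHO caspase inhibitor control wells for full effect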
Rh110 quench = interferes with Rh110 fluorescence, flagging false Apaf-1 inhibitors. 1,800 tested, under 10 active. shares compounds with Apaf1 inhib. Rh110 fluorescence interference, quenched caspase reaction. AID 504615. activation (fluorescence interference), % at 20 µM;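 active = signal rise of 40% or more at 20 µM, treated as a fluorescence artifact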
Fluor interf inh = shows fluorescence interference in the Apaf-1 inhibitor assay format. shares compounds with Apaf1 inhib. fluorescence interference counterscreen, Apaf-1 assay format. IC50, µM. 460 tested, under 10 active. AID 588538; call rule not given here
Rin1 Abl conf = confirmation of inhibitors of human Rin1-Abl interaction; hit rate 49% among 1,300; TR-FRET Rin1-Abl binding, purified proteins; shares compounds with Rin1 Abl inh; inhibition, % at 7.35 µM
GFP quench = GFP fluorescence interference artifact; shares compounds with Rin1 Abl inh; inhibitors/quenchers counterscreen; inhibition, % at 6.75 µM; hit rate 8.5% among 1,300; AID 602125;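 also: ABL1-eGFP fusion protein alone without its partner RIN1-SBP; 0% = protein with vehicle and 100% = wells lacking protein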
An asterisk follows results filed as active; ? = inconclusive; · = not tested or not shown. Compounds with a hit are over-represented: about 2.2% of the library has one in this group of screens. Rule as the data show it, unless noted: active = inhibition above about 6.5%; inactive = the rest.

SMILES	UBC13 inh	Rin1 Abl inh	UBC9 SUMO inh	Apaf1 inhib	PAD4 inh	GSTO1 inh	GSTO1 confirm	Rin1 Abl conf	GFP quench	others
CCC(C)(C)c1ccc(OCC(=O)Nc2ccncc2)cc1	-1	2	-14	12	-1	-6	·	·	·
Cc1ccc2c(c1)c(=O)c1c3n2CCN(C(=O)CCl)C3CC1 (centres undefined)	-50	9.4*	47	64*	30*	66*	80*	2	5	GSTO1 recomb ABPP=63;PAD4 FP conf=-1;Apaf-1 inh conf2=18;Rh110 quench=-7
CNCc1ccccc1Sc1ccc(O)c(O)c1	·	12*	52	·	-1	74*	71*	6.4*	0
CCOC(=O)CN(C(=O)COc1nc(-c2ccccc2)cc(C)c1C#N)c1ccccc1	2	1	-1	12	0	5	·	·	·
O=C1CC(N2CCOCC2)=NN1c1ccc([N+](=O)[O-])cc1	-43	4	96	94*	12	48*	11	·	·	Apaf-1 inh conf2=15;Rh110 quench=6
Cc1ccc(C(=O)COC(=O)c2ccc(-c3cnc4ccccc4n3)cc2)cc1C	41	0	-8	7	-1	-5	·	·	·
NC(CO)C(=O)NNCc1ccc(O)c(O)c1O (centres undefined)	48*	37*	·	51*	-11	88*	72*	29*	6	Casp3 UBC13 ctr=2;UBC13 conf=30
Cc1[nH]n(-c2ccccc2)c(=O)c1C(C[N+](=O)[O-])c1ccc(Br)cc1 (centres undefined)	-42	34*	50	87*	-1	45*	13	0	0	Apaf-1 inh conf2=96*;Rh110 quench=16;Fluor interf inh=>100
CN(C(=O)COC(=O)c1cccc(S(=O)(=O)N2CCOCC2)c1)C1CCS(=O)(=O)C1 (centres undefined)	-12	0	·	0	9	3	·	·	·
CCN1C(=O)[C@@H]2[C@@H](c3ccc(-c4cc(C(C)=O)cs4)cc3)N3CCC[C@@]3(C(=O)OC)[C@@H]2C1=O	·	-1	·	·	·	·	·	·	·
COc1ccc2[nH]c(C(=O)NCCCn3ccnc3)cc2c1	5	0	37	-1	2	8	·	·	·
CC(C)c1nnc(NC(=O)c2nc(S(=O)(=O)Cc3ccccc3)ncc2Cl)s1	41	-1	2	-4	0	0	·	·	·
CCCCCCCCCCCCCCCC[n+]1ccccc1	·	-1	·	·	·	·	·	·	·
C=CCOc1c(Cl)cc(CNc2ccc(N(C)C)cc2)cc1OC	-10	-5	-74	64*	25*	77*	1	·	·	PAD4 FP conf=1;Apaf-1 inh conf2=19;Rh110 quench=3
O=C(N/N=C\c1ccc([N+](=O)[O-])o1)C1COc2ccccc2O1 (centres undefined)	-14	4	12	12	-1	28	·	·	·
CCc1ccc(CNc2ccc(O)cc2)cc1	-28	3	34	96*	15*	86*	4	·	·	PAD4 FP conf=3;Apaf-1 inh conf2=41*;Rh110 quench=-1;Fluor interf inh=>100
Nc1c(S(=O)(=O)c2ccccc2)c2nc3ccccc3nc2n1CCN1CCOCC1	2	-2	12	-4	-2	4	·	·	·
Nc1ccc2c(c1)C(=O)C(=O)c1ccccc1-2	-359	10*	?	98*	82*	94*	94*	5	4	PAD4 FP conf=73*;Apaf-1 inh conf2=99*;Rh110 quench=2;Fluor interf inh=>100
CC(C)N(C(=O)Nc1ccc2nsnc2c1)C(C)C	-38	·	100*	97*	78*	98*	77*	·	·	PAD4 FP conf=1;Apaf-1 inh conf2=96*;Rh110 quench=0;Fluor interf inh=>100
C=C(C)C(=O)Nc1ccc2nn(-c3ccccc3O)nc2c1	·	0	·	·	·	·	·	·	·
C[C@@H]1CN([C@H](C)CO)C(=O)Cc2cc(NC(=O)Nc3ccccc3)ccc2O[C@@H]1CN(C)Cc1ccc2c(c1)OCO2	8	8	·	35	2	·	·	·	·
Cc1[nH]n(-c2ccccc2)c(=O)c1C(c1cccc([N+](=O)[O-])c1)c1c(C)[nH]n(-c2ccccc2)c1=O	-30	9.1*	92	64*	30*	52*	23	0	-1	PAD4 FP conf=-9;Apaf-1 inh conf2=31;Rh110 quench=6
CCC(Sc1nc(C)cc(C)n1)C(=O)Nc1cc(C)on1 (centres undefined)	5	2	13	12	1	17	·	·	·
CC(=O)c1ccc(NC2=C(N3CCOCC3)C(=O)c3ccccc3C2=O)cc1	-52	5	9	80*	-18	39*	8	·	·	Apaf-1 inh conf2=46*;Rh110 quench=2;Fluor interf inh=>100
O=C(Cc1cccc2ccccc12)Nc1ccccc1	4	-1	·	-14	2	-3	·	·	·
COc1ccccc1NC(=O)c1cc(C(=O)Nc2ccccc2OC)cc([N+](=O)[O-])c1	-2	1	-9	-3	0	-2	·	·	·
Cc1[nH]n(-c2ccccc2)c(=O)c1C(c1ccc(C(=O)O)cc1)c1c(C)[nH]n(-c2ccccc2)c1=O	-23	17*	76	71*	73*	60*	18	0	2	PAD4 FP conf=13;Apaf-1 inh conf2=22;Rh110 quench=6
CCCN(C(=O)CSc1nnc(-c2ccncc2)n1CCC)c1c(N)n(Cc2ccccc2)c(=O)[nH]c1=O	·	0	·	·	·	·	·	·	·
C[C@@H]1O[C@@H](Oc2c(-c3cc(O)c(O)c(O)c3)oc3cc(O)cc(O)c3c2=O)[C@H](O)[C@H](O)[C@H]1O	50*	44*	17	-3	0	54*	16	45*	17*	Casp3 UBC13 ctr=-5;UBC13 conf=17
